In article PMC2818544 (Bioorganic & medicinal chemistry, 2009):
pIC50, pKi: −log10 of the molar value.

What was measured:
RmlC and RmlD [1] = molecular target: RmlC and RmlD (Mycobacterium tuberculosis, UniProt P9WH09); type: biochemical; conditions: read-out: Km of NADPH; cofactor; TDP-KDX at 200 μM
RmlC [2] = molecular target: T1, RmlC (Mycobacterium tuberculosis, UniProt P9WH11); assay: 96-well RmlC/RmlD coupled assay, NADPH absorbance at 340 nm; type: biochemical
RmlC [3] = molecular target: T1, RmlC; assay: Mode of inhibition: TDP-KDX Km; type: biochemical
RmlC [4] = molecular target: T1, RmlC; assay: Time dependence of the onset of inhibition; type: biochemical; conditions: pre-incubation 0, 1, 2 or 3 hr
Summary of the method: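 Test compound came from a 16-point 2-fold serial dilution (2.5 mM top stock) and was diluted in water. It was pre-incubated 0–3 hr with 2x RmlC, RmlD and NADPH in 83.5 mM MOPS. TDP-KDX was then added and NADPH fluorescence followed over 90 min. IC50 came from a 4-parameter logistic fit of percent activity.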

RmlC [5] = molecular target: T1, RmlC; assay: Reversibility of inhibition; type: biochemical; conditions: 10 times IC50 pre-incubated 0 or 0.5 hr with 100x RmlC, diluted 100-fold
Summary of the method: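 Test compound incubated 0 or 0.5 hr at 25°C with concentrated RmlC in buffer, then diluted 100-fold. RmlD, TDP-KDX and NADPH were added, and activity was followed as the decrease in NADPH fluorescence (340/460 nm) over 200 min. Controls had no compound, or compound added only after dilution.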

RmlC and RmlD [6] = type: biochemical, Mycobacterium tuberculosis; conditions: read-out: IC50 of the known inhibitor TDP
[7] = Cytotoxicity, CellTiter-Glo luminescence; type: cell-based; conditions: human, human aortic endothelial (HAE) cells

T1 sequence (P9WH11 whole entry, looked up): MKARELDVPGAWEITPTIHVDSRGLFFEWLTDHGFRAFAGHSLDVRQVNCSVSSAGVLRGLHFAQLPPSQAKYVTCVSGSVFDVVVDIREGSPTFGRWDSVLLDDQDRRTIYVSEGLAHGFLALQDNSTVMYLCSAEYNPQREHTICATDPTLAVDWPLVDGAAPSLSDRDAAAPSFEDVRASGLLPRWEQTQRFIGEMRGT
RmlC and RmlD (Mycobacterium tuberculosis, UniProt P9WH09), sequence (P9WH09 whole entry): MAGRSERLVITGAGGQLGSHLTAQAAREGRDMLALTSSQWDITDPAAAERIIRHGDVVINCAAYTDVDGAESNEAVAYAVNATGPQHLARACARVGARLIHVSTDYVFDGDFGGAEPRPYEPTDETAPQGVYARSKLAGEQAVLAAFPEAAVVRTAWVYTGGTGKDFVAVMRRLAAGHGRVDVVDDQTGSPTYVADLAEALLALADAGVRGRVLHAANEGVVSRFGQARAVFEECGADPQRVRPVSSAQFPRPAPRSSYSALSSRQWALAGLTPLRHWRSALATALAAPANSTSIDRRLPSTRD

NC(=O)C1=CN([C@@H]2O[C@H](COP(=O)(O)OP(=O)(O)OC[C@H]3O[C@@H](n4cnc5c(N)ncnc54)[C@H](OP(=O)(O)O)[C@@H]3O)[C@@H](O)[C@H]2O)C=CC1 [NADPH] gave a Km (RmlC and RmlD [1]) of 12 µM.

In the case of C=CCn1c2ccccc2c2nnc(SCn3c(=O)[nH]c4ccccc43)nc21 [SID 7972845], the “fold increase of IC50 relative to 77074” value (RmlC [2]) was 86 fold.

With CCn1c2ccccc2c2nnc(SCCCn3c(=O)[nH]c4ccccc43)nc21 [SID 7975595, 1-(3-(5-ethyl-5H-[1,2,4]triazino[5,6-b]indol-3-ylthio)propyl)-1H-benzo[d]imidazol-2(3H)-one] the pKi (RmlC [3]) was 7.00, the “affinity of inhibitor relative to TDP-KDX (Km versus Ki)” value (RmlC [3]; comparison of Km of TDP-KDX and Ki of inhibitor) was “approximately 2000 fold” and the mode of inhibition (RmlC [3]; versus substrate TDP-KDX) was “classical competitive inhibitor”. The “change of IC50 with pre-incubation time (onset of inhibition)” value (RmlC [4]) was “No such decrease in IC50 was observed” and the reversibility of inhibition (RmlC [5]) was “fully reversible inhibitor”.

Cc1cn([C@H]2C[C@H](O)[C@@H](COP(=O)(O)OP(=O)(O)O)O2)c(=O)[nH]c1=O [TDP, reference compound] gave a pIC50 (RmlC and RmlD [6]) of 3.47.

With O=c1[nH]c2ccccc2n1CCCSc1nnc2c3ccccc3n(Cc3ccccc3)c2n1 [compound 77070] the “fold increase of IC50 relative to SID 7975595 (R1 ethyl)” value (RmlC [2]) was “approximately 15 fold”.

With CCCn1c2ccccc2c2nnc(SCCCn3c(=O)[nH]c4ccccc43)nc21 [compound 77071] the “fold increase of IC50 relative to 77074” value (RmlC [2]) was 10 fold.

COc1cccc2c1C(=O)c1c(O)c3c(c(O)c1C2=O)C[C@@](O)(C(=O)CO)C[C@@H]3O[C@H]1C[C@H](N)[C@H](O)[C@H](C)O1 [doxorubicin] showed an IC50 at 24 h [7] of ~10 µM.
